PAFAH1B3 inh: inhibitors of human PAFAH1B3; Q15102; recombinant PAFAH1B3, FP-rhodamine probe, fluorescence polarization; inhibition, % at 3.39 µM; 340,000 tested, 0.28% active;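 active = inhibition above the screen-wide average of all tested compounds plus 3 SD, cut at about 25% in these data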;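 note: 0% = enzyme with DMSO only and 100% = wells lacking PAFAH1B3 protein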
PAFAH1B2 inh: inhibitors of human PAFAH1B2; recombinant PAFAH1B2, FP-rhodamine activity probe, fluorescence polarization; inhibition, % at 3.39 µM; 340,000 tested, 1.2% active; AID 492953;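 active = inhibition above the mean of all tested compounds plus 3 SD, cut at about 24% in these data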;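 note: 0% = enzyme with DMSO and 100% = wells lacking PAFAH1B2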
Target sequence (P68402 whole entry, looked up): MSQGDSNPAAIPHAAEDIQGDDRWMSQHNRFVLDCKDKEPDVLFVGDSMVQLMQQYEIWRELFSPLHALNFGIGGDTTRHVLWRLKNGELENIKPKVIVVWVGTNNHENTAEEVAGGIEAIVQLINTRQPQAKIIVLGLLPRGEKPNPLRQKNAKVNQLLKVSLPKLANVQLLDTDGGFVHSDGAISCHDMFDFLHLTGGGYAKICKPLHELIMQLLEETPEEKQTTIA
ASAP1 GAP inh: blocks human ASAP1-stimulated Arf1 GTP hydrolysis | Q9ULH1 | GDP FP detection | inhibition, % at 16.5 µM | 360,000 tested, 0.19% active; in the data active = inhibition above about 25%;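 note: 0% = vehicle with enzyme and substrate and 100% = no enzyme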
Target sequence (Q9ULH1 325-724 limits assumed): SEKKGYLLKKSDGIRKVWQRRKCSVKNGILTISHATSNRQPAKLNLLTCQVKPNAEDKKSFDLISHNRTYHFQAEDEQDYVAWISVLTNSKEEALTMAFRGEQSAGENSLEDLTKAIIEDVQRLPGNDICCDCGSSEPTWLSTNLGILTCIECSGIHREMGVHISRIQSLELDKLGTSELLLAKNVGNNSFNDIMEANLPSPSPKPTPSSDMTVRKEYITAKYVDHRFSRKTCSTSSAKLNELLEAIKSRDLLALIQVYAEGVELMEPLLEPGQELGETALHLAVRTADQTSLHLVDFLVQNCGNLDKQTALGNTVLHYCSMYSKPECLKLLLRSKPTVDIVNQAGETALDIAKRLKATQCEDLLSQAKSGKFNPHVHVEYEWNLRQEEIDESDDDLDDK
PAFAH2 inh: inhibitors of human PAFAH2; Q99487; recombinant PAFAH2, FP-rhodamine activity probe, fluorescence polarization; inhibition, % at 3.39 µM; 340,000 tested, 0.99% active; AID 492956;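 active = inhibition above the mean over all tested compounds plus 3 SD, cut at about 30% in these data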;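 note: inhibitors block probe labeling of enzyme so polarization drops; 0% = enzyme with DMSO and 100% = wells lacking PAFAH2 protein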
ARFGAP1 inh: rat ARFGAP1 inhibition; Q62848; Arfgap1-stimulated ARF1 GTP hydrolysis, GDP FP detection; inhibition, % at 16.5 µM; 360,000 tested, 0.26% active; AID 651572;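 active = inhibition above a per-plate limit, mean inhibition of low control wells plus 3 SD, cut at about 25% in these data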;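 note: 0% = DMSO wells with enzyme and 100% = wells lacking Arfgap1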
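Replicates: Single well per compound | Assay system: Truncated rat Arfgap1 GAP domain | Control set: No-Arfgap1 wells (100%) versus DMSO full-reaction wells (0%) | Times: Enzyme reaction 120 min at 25 °C after 20 min preincubation | Reagent: Human ARF1(Δ1-17)-GTP substrate | Measured by: Tracer-displacement fluorescence polarization with EDTA stop, 620/688 nm | Measure: Percent inhibition of Arfgap1-stimulated GTP hydrolysis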
pPAFAH FP inh: pPAFAH (human) enzyme inhibition | 330,000 tested, 1.5% active | Q13093 | recombinant pPAFAH, FP-rhodamine probe fluorescence polarization | inhibition, % at 3.39 µM | AID 463082;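 active = inhibition above the mean inhibition across the screen plus 3 SD, cut at about 25% in these data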;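 note: inhibitors block binding of the rhodamine activity-based probe so polarization drops; 0% = enzyme with DMSO and 100% = wells lacking pPAFAH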
pPAFAH FP conf: pPAFAH (human) inhibition, confirmed | shares compounds with pPAFAH FP inh | recombinant pPAFAH, FP-Rh probe fluorescence polarization | inhibition, % at 3.39 µM | 2,300 tested, 72% active;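 active = mean inhibition of the triplicate above the hit cutoff set for the earlier primary screen, cut at about 25% in these data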;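 note: 0% = enzyme with DMSO and 100% = wells lacking pPAFAH enzyme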
Numbers without * were called inactive; x = no result given. In the library only some 2.7% were active in any assay of this set; here they are far more common.

SMILES	PAFAH1B3 inh	PAFAH1B2 inh	ASAP1 GAP inh	PAFAH2 inh	ARFGAP1 inh	pPAFAH FP inh	pPAFAH FP conf
Cc1ccnc(SCC(=O)Nc2oc(-c3ccccc3)c(-c3ccccc3)c2C#N)n1	7.1	-4.8	3.1	-9.6	-4.6	0.5	x
Cc1ccc(NC(=O)CN2C(=O)S/C(=C/c3ccc(O)c([N+](=O)[O-])c3)C2=O)cc1C	16.6	10.0	-7.4	22.0	0.7	x	x
Cc1cccc(/C=C/C(=O)c2cc(Br)ccc(=O)c2O)c1	13.0	2.7	-3.3	34.0*	-16.8	50.2*	22.4
Cc1ccc(C(=O)O)cc1N1C(=O)c2cccc3c([N+](=O)[O-])ccc(c23)C1=O	40.8*	15.4	-10.5	36.3*	-25.6	36.0*	8.9
CN(CCO)c1ccc(C=NNc2ccc([N+](=O)[O-])cc2S(=O)(=O)Nc2ccccc2C(=O)O)cc1	x	x	5.1	x	10.3	48.8*	55.2*
O=C(c1cc(S(=O)(=O)N2CCOCC2)c(Cl)cc1Cl)N1CCCCC1CO (stereo not drawn)	-0.1	0.3	-11.1	-4.9	-3.8	46.5*	2.6
COC(=O)c1ccc(C(=O)Nc2ccc3c(c2)C(=O)NC3=O)cc1	-4.4	-1.1	13.8	-2.5	23.3	2.7	x
O=C(CCCN1C(=O)/C(=C\c2ccccc2)SC1=S)Nc1cccc(C(=O)O)c1	3.7	-0.3	-3.4	3.7	6.3	4.3	x
N/C(=N\OC(=O)CCC1CCCC1)c1ccccc1	7.4	5.8	-20.1	5.1	3.8	6.5	x
CC(C)(c1ccccc1)c1ccc(OCCCN2CCNCC2)cc1	-3.9	4.4	9.4	-8.9	11.6	39.3*	25.0*
CC(C)(C)OC(=O)N1C[C@@]23C[C@H](c4cccc(F)c4)[C@@H](C[C@@H]2S1(=O)=O)O3	x	x	0.7	x	-8.2	x	x
O=C(O)Cc1ccc(N=Nc2c(O)c(C(=O)O)cc3ccccc23)cc1	7.7	3.7	-7.1	24.1	-4.5	66.8*	33.6*
CC(=O)c1ccc(OC2OCCOC2Oc2ccc(C(C)=O)cc2)cc1 (stereo not drawn)	0.6	1.4	-5.3	-3.3	-0.9	-1.5	x
Cc1cccc(CS(=O)(=O)Cc2ccc(C(=O)NCCCN3CCOCC3)o2)c1	8.2	2.8	10.6	-3.3	2.6	11.6	x
Cc1cc(/C=N/Nc2ccc([N+](=O)[O-])cn2)c(C)n1-c1ccc(C(=O)O)cc1	11.3	-0.5	1.1	8.5	-6.0	53.8*	18.4
Cn1cccc1C(=O)NC(=O)COC(=O)CNS(=O)(=O)c1ccc(Br)cc1	7.5	13.8	-4.7	5.7	-4.3	9.0	x
Cc1noc(C)c1S(=O)(=O)N1CCCc2nc(-c3ccc(F)cc3)ccc21	x	x	-9.2	x	6.5	x	x
S=C(Nc1ccc(N2CCOCC2)cc1)Nc1ccc2nc(-c3ccco3)c(-c3ccco3)nc2c1	14.3	3.2	5.0	7.2	6.6	42.9*	17.7
CNc1ccc2c3c(cccc13)C(=O)N(C)C2=O	67.6*	57.9*	-1.5	70.6*	-8.4	54.0*	39.0*
CCOc1cc(CNc2ccc(O)cc2)cc(Br)c1OCc1ccccc1F	18.1	5.8	x	8.4	x	43.4*	19.7
COc1ccc(Cn2c(N)c(S(=O)(=O)c3cccs3)c3nc4ccccc4nc32)cc1	1.0	0.9	3.4	-9.1	-5.4	0.2	x
CC(C)=CCC/C(C)=C/CNC(=O)C[C@H]1C[C@H](C(=O)N2CCCCC2)[C@@]2(C)c3[nH]c4cc(CCC(=O)N(C)C)ccc4c3CCN2C1=O	6.9	4.6	x	9.6	x	54.7*	42.0*
O=C(COC(=O)c1cccnc1Nc1ccccc1F)NC1CC1	7.9	3.8	-2.1	-1.1	5.6	1.0	x
O=C1CSC(=S)N1/N=C/c1ccc(O)c(O)c1O	19.3	7.4	x	35.7*	x	67.0*	64.3*
COc1ccc(/C=C(/NC(=O)c2ccccc2)C(=O)NCc2ccncc2)cc1	5.8	4.4	11.3	6.2	7.3	-5.4	x
SMILES	PAFAH1B3 inh	PAFAH1B2 inh	ASAP1 GAP inh	PAFAH2 inh	ARFGAP1 inh	pPAFAH FP inh	pPAFAH FP conf
COc1cc(CNc2ccc(O)cc2)cc(Br)c1OCc1ccccc1F	10.1	9.5	x	6.6	x	39.0*	7.9
O=C(COC(=O)c1ccccn1)Nc1cccc(Cl)c1	3.9	-1.8	-1.1	-1.6	12.4	-0.8	x
Cc1nc2cc(C(=O)OCC(=O)Nc3cccc(Cl)c3)ccc2n1-c1ccccc1	-2.4	-3.5	-8.6	63.6*	5.9	42.8*	41.5*
COC(=O)c1ccc(CN2C(=O)[C@]3(OCCC=C[C@H]3C)c3cc(OC)ccc32)cc1	x	x	-6.8	x	-11.0	x	x
CCC1=NN2C(=N)/C(=C/c3cc(C)n(Cc4ccccc4)c3C)C(=O)N=C2S1	1.3	14.9	-3.5	-5.6	-4.1	17.7	x
CCN(CC)c1ccc(SS(=O)(=O)O)cc1	7.8	8.2	5.7	4.9	-1.2	-1.3	x
COc1ccc(N=C2NC(=O)/C(=C/c3ccco3)S2)cc1	-3.1	4.3	7.9	3.4	-5.9	10.0	x
CC(=O)C1=C(C)N(Cc2ccc(Br)cc2)C(=S)NC1c1cccc(F)c1 (stereo not drawn)	x	x	6.7	x	-16.6	x	x
CN(CC(=O)Nc1cccc(S(=O)(=O)NC2=NCCC2)c1)Cc1cccc(F)c1	6.2	11.4	-6.5	1.4	-2.4	-2.5	x
COc1ccc(S(=O)(=O)NCc2ccc(C(=O)NCCCN3CC(C)CC(C)C3)cc2)cc1 (stereo not drawn)	0.7	2.2	1.8	4.0	6.4	2.1	x
CCOc1cc(CNCCO)cc(Br)c1OCc1ccccc1Cl	8.1	-1.4	-4.2	-3.7	-0.3	15.8	x
CC1=Nc2nc(N3CCCCC3)c(C#N)c3c4c(nc(c23)N1)N(c1ccc(C(C)C)cc1)C(=O)C4	10.7	6.1	8.0	9.9	10.8	63.3*	29.4*
COc1ccc(CC(=O)Nc2cccc(/C(C)=N/NC(=O)c3cccc([N+](=O)[O-])c3)c2)cc1	-0.3	3.2	-16.5	-2.4	5.3	79.6*	5.4
CCOc1ccccc1Nc1ccc(C(=O)O)cc1N	3.0	1.5	0.8	-2.2	-10.4	7.0	x
Cc1ccc(NS(=O)(=O)c2ccc(NC(=O)CN(c3cc([N+](=O)[O-])ccc3C)S(C)(=O)=O)cc2)c(C)c1	-39.4	-23.7	13.9	-62.3	11.2	41.8*	51.1*
COc1ccccc1NC(=O)CSc1sc2c(O)cc(=O)[nH]c2c1C#N	13.7	11.1	12.6	16.7	3.4	38.8*	11.5
Cc1cc(/C=C2\C(=N)N3N=C(c4ccco4)SC3=NC2=O)c(C)n1Cc1ccccc1	12.9	36.3*	-0.2	15.7	-4.5	36.1*	70.1*
